Measurements from ChEMBL document CHEMBL1158061, “Alkaloids from Gelsemium elegans” (J Nat Prod, 2006).
pIC50: −log10 of the molar value.

Experiments:
Type in all cases: functional, cell-based
[1] = tested on: P388; assay: Cytotoxicity against mouse P388 cells by MTT method
Outline: (§1)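 MTT assay on P388 (murine leukemia) and HL-60 (human leukemia) cells, run by standard protocol with pseudolaric acid B as positive control. Values are reported as IC50 in molar units.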

[2] = tested on: HL-60; assay: Cytotoxicity against human HL-60 cells by MTT method; outline: as §1
[3] = tested on: A549; assay: Cytotoxicity against human A549 cells by SRB method
Outline: (§2)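 SRB assay on A-549 (human lung adenocarcinoma) and BEL-7402 (human hepatocellular carcinoma) cells, run by standard protocol with pseudolaric acid B as positive control. Values are reported as IC50 in molar units.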

[4] = tested on: Bel-7402; assay: Cytotoxicity against human Bel-7402 cells by SRB method; outline: as §2

Row | SMILES | pIC50 [1] | pIC50 [2] | pIC50 [3] | pIC50 [4]
1 | CON1C(=O)[C@@]2(C[C@@H]3N=C([C@@H](C)C[C@H]4C(=O)OC[C@H]5[C@@H]4[C@@H](O)C[C@@H]5C)[C@@H]4[C@@H](O)[C@H]2OC[C@@H]43)c2ccccc21 | < 5.00 | < 5.00 | < 5.00 | < 5.00
2 | CON1C(=O)[C@@]2(C[C@@H]3N=C([C@H](C)C[C@@H]4C(=O)O[C@H]5C[C@H](C)[C@@H](CO)[C@H]54)[C@@H]4[C@@H](O)[C@H]2OC[C@@H]43)c2ccccc21 | < 5.00 | < 5.00 | < 5.00 | < 5.00
3 | CCN(CC)C[C@@H]1C(=O)O[C@H]2C[C@H](C)[C@@H](CO)[C@H]21 [GELSEBAMINE] | – | – | 6.20 | –
4 | C=C[C@@]12CN(C)C3C1[C@@]1(C(=O)N(C[C@@H]4C(=O)O[C@H]5C[C@H](C)[C@@H](CO)[C@H]54)c4ccccc41)[C@H]1C[C@@H]2[C@@H]3CO1 [GELSEBANINE] | < 5.00 | < 5.00 | < 5.00 | < 5.00
